Blank lines part the entries; values can stand above or below the molecule they belong to.
Key:
Mus musculus [1] = species: Mus musculus; assay: Selectivity ratio of IC50 for mouse brain MAGL to mouse brain FAAH
Mus musculus [2] = species: Mus musculus; assay: Selectivity ratio of IC50 for mouse brain KIAA1363 to mouse brain FAAH
Mus musculus [3] = species: Mus musculus; assay: Selectivity ratio of IC50 for mouse brain ABHD6 to mouse brain FAAH
[4] = biological target: T1, Fatty-acid amide hydrolase 1 (Rattus norvegicus, UniProt P97612); assay: Inhibition of rat recombinant FAAH expressed in Escherichia coli using [14C]oleamide as substrate assessed as oleic acid formation by Dixon plot analysis
T1 sequence (P97612 whole entry): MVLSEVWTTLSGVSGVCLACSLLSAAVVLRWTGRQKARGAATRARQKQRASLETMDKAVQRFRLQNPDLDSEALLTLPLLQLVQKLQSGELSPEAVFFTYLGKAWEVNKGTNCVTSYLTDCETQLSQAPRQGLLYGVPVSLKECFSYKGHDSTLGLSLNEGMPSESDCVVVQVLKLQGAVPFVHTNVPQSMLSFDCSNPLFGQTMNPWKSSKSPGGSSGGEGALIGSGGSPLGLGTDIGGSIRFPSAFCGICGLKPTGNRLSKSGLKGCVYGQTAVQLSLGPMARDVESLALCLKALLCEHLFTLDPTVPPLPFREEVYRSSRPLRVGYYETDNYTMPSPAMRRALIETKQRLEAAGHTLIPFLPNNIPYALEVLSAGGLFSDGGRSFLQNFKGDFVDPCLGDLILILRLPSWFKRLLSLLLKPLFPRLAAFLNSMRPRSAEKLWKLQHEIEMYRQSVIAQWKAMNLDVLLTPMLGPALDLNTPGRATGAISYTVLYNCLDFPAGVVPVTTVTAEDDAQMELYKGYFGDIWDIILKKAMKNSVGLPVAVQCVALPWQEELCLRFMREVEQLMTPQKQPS

[5] = biological target: T2, Fatty-acid amide hydrolase 1 (Mus musculus, UniProt O08914); assay: Inhibition of mouse brain FAAH incubated for 10 mins prior to rhodamine-tagged fluorophosphonate addition measured after 10 mins by SDS-PAGE
T2 sequence (O08914 whole entry): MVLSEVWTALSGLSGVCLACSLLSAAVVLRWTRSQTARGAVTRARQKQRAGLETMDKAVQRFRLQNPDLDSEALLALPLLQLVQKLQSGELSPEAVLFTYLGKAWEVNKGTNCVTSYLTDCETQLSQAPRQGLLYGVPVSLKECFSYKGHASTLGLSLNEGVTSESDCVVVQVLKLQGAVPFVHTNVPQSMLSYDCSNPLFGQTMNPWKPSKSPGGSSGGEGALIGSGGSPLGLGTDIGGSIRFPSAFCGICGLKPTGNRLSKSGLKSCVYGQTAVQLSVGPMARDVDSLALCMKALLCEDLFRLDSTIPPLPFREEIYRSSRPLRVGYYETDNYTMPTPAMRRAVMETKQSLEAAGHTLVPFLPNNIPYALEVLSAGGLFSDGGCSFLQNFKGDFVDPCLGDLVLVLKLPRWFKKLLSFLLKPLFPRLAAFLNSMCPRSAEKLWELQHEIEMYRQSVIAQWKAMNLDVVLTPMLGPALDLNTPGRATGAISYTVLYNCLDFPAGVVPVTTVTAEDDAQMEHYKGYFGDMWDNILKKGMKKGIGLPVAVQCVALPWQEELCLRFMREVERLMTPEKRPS
In short: (§1)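 Mouse brain tissue was Dounce-homogenized in PBS pH 7.5, cleared at 1,400 g for 5 min, then split at 64,000 g for 45 min into soluble and membrane fractions. Proteome at 1 mg/mL in PBS was preincubated with inhibitor from DMSO stock for 10 min, then exposed to FP-rhodamine at 100 nM for 10 min at 25 °C. Gel bands were scanned and integrated relative to a DMSO control. IC50 came from dose-response curves, three trials per concentration.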

[6] = biological target: T3, Monoacylglycerol lipase ABHD6 (Mus musculus, UniProt Q8R2Y0); assay: Inhibition of mouse brain ABHD6 incubated for 10 mins prior to rhodamine-tagged fluorophosphonate addition measured after 10 mins by SDS-PAGE; format: tissue-based; in short: as §1
T3 sequence (Q8R2Y0 whole entry): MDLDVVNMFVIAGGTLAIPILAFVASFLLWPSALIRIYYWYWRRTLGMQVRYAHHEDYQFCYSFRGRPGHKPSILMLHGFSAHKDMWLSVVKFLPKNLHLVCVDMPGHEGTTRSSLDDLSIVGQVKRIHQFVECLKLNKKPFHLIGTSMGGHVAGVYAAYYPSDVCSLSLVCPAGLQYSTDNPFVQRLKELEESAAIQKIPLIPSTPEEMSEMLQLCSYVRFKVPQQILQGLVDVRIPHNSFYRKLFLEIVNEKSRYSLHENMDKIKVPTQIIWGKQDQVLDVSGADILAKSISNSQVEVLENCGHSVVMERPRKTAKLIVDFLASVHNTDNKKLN

Monoglyceride lipase = biological target: T4, Monoglyceride lipase (Mus musculus, UniProt O35678); assay: Inhibition of mouse brain MAGL incubated for 10 mins prior to rhodamine-tagged fluorophosphonate addition measured after 10 mins by SDS-PAGE; in short: as §1
T4 sequence (O35678 whole entry): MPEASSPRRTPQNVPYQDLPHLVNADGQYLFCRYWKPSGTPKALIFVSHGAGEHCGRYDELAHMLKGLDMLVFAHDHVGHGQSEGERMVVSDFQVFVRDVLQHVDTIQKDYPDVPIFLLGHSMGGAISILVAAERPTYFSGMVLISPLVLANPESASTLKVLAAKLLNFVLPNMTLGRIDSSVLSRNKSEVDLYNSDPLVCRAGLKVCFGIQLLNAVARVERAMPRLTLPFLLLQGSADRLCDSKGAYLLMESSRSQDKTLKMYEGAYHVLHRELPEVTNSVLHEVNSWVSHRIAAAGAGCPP

[7] = biological target: T5, Neutral cholesterol ester hydrolase 1 (Mus musculus, UniProt Q8BLF1); assay: Inhibition of mouse brain KIAA1363 incubated for 10 mins prior to rhodamine-tagged fluorophosphonate addition measured after 10 mins by SDS-PAGE; in short: as §1
T5 sequence (Q8BLF1 whole entry): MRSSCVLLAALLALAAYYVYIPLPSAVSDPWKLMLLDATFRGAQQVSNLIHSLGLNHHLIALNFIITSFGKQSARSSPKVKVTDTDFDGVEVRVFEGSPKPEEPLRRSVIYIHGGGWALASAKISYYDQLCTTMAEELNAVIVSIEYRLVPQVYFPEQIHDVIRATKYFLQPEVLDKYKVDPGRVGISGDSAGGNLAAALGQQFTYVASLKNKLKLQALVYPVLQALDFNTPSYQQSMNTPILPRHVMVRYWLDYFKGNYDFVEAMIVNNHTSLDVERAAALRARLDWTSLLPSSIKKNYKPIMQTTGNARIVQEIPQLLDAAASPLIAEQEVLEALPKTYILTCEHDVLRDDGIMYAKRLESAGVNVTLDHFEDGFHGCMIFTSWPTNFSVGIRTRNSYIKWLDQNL

[8] = biological target: T6, Fatty-acid amide hydrolase 1 (Homo sapiens, UniProt O00519); assay: Reversible inhibition of FAAH (unknown origin)
T6 sequence (O00519 whole entry): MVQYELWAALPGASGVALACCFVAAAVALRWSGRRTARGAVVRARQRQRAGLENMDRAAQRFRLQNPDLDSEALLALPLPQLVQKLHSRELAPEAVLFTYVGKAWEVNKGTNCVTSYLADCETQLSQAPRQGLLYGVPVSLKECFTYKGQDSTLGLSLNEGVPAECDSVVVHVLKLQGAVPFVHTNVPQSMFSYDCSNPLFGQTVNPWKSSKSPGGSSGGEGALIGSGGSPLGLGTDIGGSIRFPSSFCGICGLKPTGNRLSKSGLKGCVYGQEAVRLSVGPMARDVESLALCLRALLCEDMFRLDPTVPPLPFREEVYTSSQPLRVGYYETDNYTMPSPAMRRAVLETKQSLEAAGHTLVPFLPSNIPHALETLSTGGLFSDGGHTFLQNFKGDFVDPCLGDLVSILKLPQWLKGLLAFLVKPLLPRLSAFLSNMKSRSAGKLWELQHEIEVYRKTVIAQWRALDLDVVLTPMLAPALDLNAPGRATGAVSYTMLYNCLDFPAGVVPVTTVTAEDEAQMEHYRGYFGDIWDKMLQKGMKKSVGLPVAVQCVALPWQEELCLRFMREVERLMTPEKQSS

Ratio IC50 (Mus musculus [1]): > 200 | Ratio IC50 (Mus musculus [2]): > 200 | Ratio IC50 (Mus musculus [3]): > 200
Compound: O=C(c1ncc(-c2ccccn2)o1)C1CCc2cc(Oc3ccccc3)ccc2O1 (single isomer, unassigned) [listing 1 of 2 here]

Ki [4]: 18 nM
Compound: O=C(c1ncc(-c2ccccn2)o1)[C@H]1COc2cc(OCc3ccccc3)ccc2C1

Ki [4]: 17 nM
Compound: O=C(c1ncco1)C1CCc2cc(Oc3ccccc3)ccc2O1 (single isomer, unassigned; enantiomer 1)

Ki [4]: 20 nM
Compound: O=C(c1ncc(I)o1)[C@H]1COc2cc(Oc3ccccc3)ccc2C1

Compound: O=C(c1ncc(-c2ccccn2)o1)[C@H]1CCc2cc(Oc3ccccc3)ccc2C1
Ki [4]: 4.4 nM

Ki [4]: 11 nM
Compound: O=C(c1ncc(-c2ccccn2)o1)[C@@H]1COc2cc(-c3ccccc3)ccc2C1

Ki [4]: 120 nM | IC50 [5]: 50 nM | IC50 [6]: > 100000 nM | IC50 (Monoglyceride lipase): > 100000 nM | IC50 [7]: > 100000 nM
Compound: O=C(c1ncc(-c2ccccn2)o1)C1CCc2cc(Oc3ccccc3)ccc2O1 (single isomer, unassigned; enantiomer 2) [listing 1 of 2 here]

Ki [4]: 333 nM
Compound: COC(=O)c1cccc(-c2cnc(C(=O)[C@@H]3COc4cc(Oc5ccccc5)ccc4C3)o2)n1

Ki [4]: 33 nM
Compound: O=C(c1ncco1)C1COc2cc(Oc3ccccc3)ccc2C1 (racemic)

Ki [4]: 31 nM
Compound: O=C(c1ncco1)C1CCc2cc(Oc3ccccc3)ccc2O1 (single isomer, unassigned; enantiomer 2)

Ki [4]: 17 nM
Compound: O=C(c1ncc(-c2ccccn2)o1)[C@@H]1COc2cc(OCc3ccccc3)ccc2C1

Ki [4]: 31 nM
Compound: O=C(c1ncc(I)o1)[C@@H]1COc2cc(Oc3ccccc3)ccc2C1

Ki [4]: 18 nM | Ratio IC50 (Mus musculus [1]): > 200 | Ratio IC50 (Mus musculus [2]): > 200 | IC50 [5]: 90 nM | IC50 [6]: > 100000 nM | Ratio IC50 (Mus musculus [3]): > 200 | IC50 (Monoglyceride lipase): > 100000 nM | IC50 [7]: > 100000 nM
Compound: O=C(c1ncc(-c2ccccn2)o1)[C@H]1COc2cc(Oc3ccccc3)ccc2C1

Ki [4]: 32 nM
Compound: O=C(c1ncco1)[C@@H]1COc2cc(-c3ccccc3)ccc2C1

Ki [4]: 94 nM
Compound: COC(=O)c1cccc(-c2cnc(C(=O)C3CCc4cc(Oc5ccccc5)ccc4O3)o2)n1 (single isomer, unassigned; enantiomer 1)

Ki [4]: 17 nM
Compound: O=C(c1ncc(-c2ccccn2)o1)C1COc2cc(OCc3ccccc3)ccc2C1 (racemic)

Ki [4]: 41 nM
Compound: COC(=O)c1cccc(-c2cnc(C(=O)[C@H]3COc4cc(Oc5ccccc5)ccc4C3)o2)n1

Ki [4]: 16 nM
Compound: O=C(c1ncco1)[C@@H]1COc2cc(OCc3ccccc3)ccc2C1

Ki [4]: 20 nM
Compound: O=C(c1ncco1)[C@H]1COc2cc(OCc3ccccc3)ccc2C1

Ki [4]: 36 nM | IC50 [5]: 70 nM | IC50 [6]: > 100000 nM | IC50 (Monoglyceride lipase): > 100000 nM | IC50 [7]: > 100000 nM
Compound: O=C(c1ncc(-c2ccccn2)o1)C1CCc2cc(Oc3ccccc3)ccc2O1 (single isomer, unassigned) [listing 2 of 2 here]

Ki [4]: 20 nM
Compound: O=C(c1ncco1)[C@H]1COc2cc(-c3ccccc3)ccc2C1

Ki [8]: 800 nM
Compound: CCCCCCC(C)OC(=O)C(Br)C(C)=O (configuration not stated)

Ki [4]: 210 nM
Compound: COC(=O)c1cccc(-c2cnc(C(=O)C3CCc4cc(Oc5ccccc5)ccc4O3)o2)n1 (single isomer, unassigned; enantiomer 2)

Ki [4]: 23 nM
Compound: O=C(c1ncc(-c2ccccn2)o1)[C@H]1COc2cc(-c3ccccc3)ccc2C1

Ki [4]: 27 nM | Ratio IC50 (Mus musculus [1]): > 200 | Ratio IC50 (Mus musculus [2]): > 200 | IC50 [5]: 460 nM | IC50 [6]: > 100000 nM | Ratio IC50 (Mus musculus [3]): > 200 | IC50 (Monoglyceride lipase): > 100000 nM | IC50 [7]: > 100000 nM
Compound: O=C(c1ncc(-c2ccccn2)o1)[C@@H]1COc2cc(Oc3ccccc3)ccc2C1

Ratio IC50 (Mus musculus [1]): > 200 | Ratio IC50 (Mus musculus [2]): > 200 | Ratio IC50 (Mus musculus [3]): > 200
Compound: O=C(c1ncc(-c2ccccn2)o1)C1CCc2cc(Oc3ccccc3)ccc2O1 (single isomer, unassigned; enantiomer 2) [listing 2 of 2 here]

Reference: ChEMBL document CHEMBL3259544, “α-Ketoheterocycle inhibitors of fatty acid amide hydrolase: exploration of conformational constraints in the acyl side chain” (Bioorg Med Chem, 2014)
